Calls of active or inactive are those of the source. The calls are words filed in the database; no cut-off is given here.
How the values were obtained:
[1] = test system: dsDNA; assay: Binding affinity to double stranded DNA (unknown origin) assessed as change in melting temperature at 20 uM by fluorescence assay; assay type: nucleic-acid assay
[2] = test system: Quadruplex DNA; assay: Binding affinity to 5'-Dabcyl/3'-FM labeled c-Kit G-quadruplex DNA (unknown origin) assessed as change in melting temperature at 20 uM by fluorescence assay; assay type: nucleic-acid assay
Method in brief: (§1)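 Fluorescence melting of end-labelled oligonucleotides matching the c-myc and c-Kit G4 sequences used in the virtual screen. Melting profiles were recorded with and without increasing ligand concentrations.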

[3] = test system: Quadruplex DNA; assay: Binding affinity to 5'-Dabcyl/3'-FM labeled c-myc G-quadruplex DNA (unknown origin) assessed as change in melting temperature at 20 uM by fluorescence assay; assay type: nucleic-acid assay; method in brief: as §1
[4] = test system: Quadruplex DNA; assay: Stabilization of c-Kit G-quadruplex DNA (unknown origin) by circular dichroism method; assay type: nucleic-acid assay
[5] = test system: Quadruplex DNA; assay: Stabilization of c-myc G-quadruplex DNA (unknown origin) by circular dichroism method; assay type: nucleic-acid assay
[6] = test system: Quadruplex DNA; assay: Stabilization of 5'-biotinylated c-Kit G-quadruplex DNA (unknown origin) by surface plasmon resonance assay; assay type: nucleic-acid assay
[7] = test system: HGC-27; assay: Cytotoxicity against human HGC27 cells assessed as reduction in cell viability after 72 hrs by Alamar blue assay; assay type: functional, cell-based; settings: for IC50: HGC-27, 72 h
Method in brief: (§2)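 Cells were exposed to the compound for 72 h, and viability was read by Alamar Blue. IC50 values were taken from dose-response curves, with linear regression coefficients (R2) reported.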

[8] = (§3) Cytotoxicity against human HMC-1.2 cells assessed as reduction in cell viability after 72 hrs by Alamar blue assay; assay type: functional, cell-based; method in brief: as §2
[9] = species: Homo sapiens; assay: as §3; assay type: functional, cell-based; method in brief: as §2

CC(C)(N)C(=O)NC1CCN(C(=O)Cn2ccc3ccncc32)CC1
Activity [1]: inactive | ΔTm [2]: 0.1 °C | ΔTm [3]: 0.6 °C

Cc1ccc(COc2ccc(CNCC3CCNCC3)cc2)cc1
Activity [1]: inactive | ΔTm [2]: 2.3 °C | ΔTm [3]: 1.3 °C | Activity [4]: Active | Activity [5]: Active | Activity [6]: Dose-dependent effect | Activity [7]: Dose-dependent effect | IC50 [7]: 4220 nM | IC50 [8]: 4000 nM | Activity [9]: Dose-dependent effect

CCOc1cc(CNCC2CCNCC2)ccc1OCc1ccc(Cl)cc1
Activity [1]: inactive | ΔTm [2]: 3.2 °C | ΔTm [3]: 5.4 °C | Kd [4]: 18000 nM | Activity [5]: Active | Activity [6]: Dose-dependent effect | Activity [7]: Dose-dependent effect | IC50 [7]: 2370 nM | IC50 [8]: 2560 nM | Activity [9]: Dose-dependent effect

CC(C)CC(N)C(=O)NC1CCN(C(=O)Cn2ccc3ccncc32)CC1 (stereo not drawn)
Activity [1]: inactive | ΔTm [2]: 0.3 °C | ΔTm [3]: 0.1 °C

Cc1cc(-c2ccc(CNCC3CCNCC3)o2)ccc1Br
ΔTm [1]: 1.5 °C | ΔTm [2]: 3 °C | ΔTm [3]: 2 °C | Activity [4]: Active | Activity [5]: Active | Activity [7]: Dose-dependent effect | IC50 [7]: 2550 nM | IC50 [8]: 2560 nM | Activity [9]: Dose-dependent effect

CCn1cc(C(NC(=O)CCCN)c2ccc(F)cc2)c2ccncc21 (stereo not drawn)
Activity [1]: inactive | ΔTm [2]: 1.1 °C | ΔTm [3]: 0.4 °C

Reference: ChEMBL document CHEMBL4196163, “In Silico Identification of Piperidinyl-amine Derivatives as Novel Dual Binders of Oncogene c-myc/c-Kit G-quadruplexes” (ACS Med Chem Lett, 2018)
